This is an account of results in ChEMBL document CHEMBL3808376, “Iminolactones as tools for inversion of the absolute configuration of α-amino acids and as inhibitors of cancer cell proliferation” (Eur J Med Chem, 2016).

By pIC50 is commonly meant −log10 of the IC50, conventionally taken in molar units. Lower therefore signals a high IC50.

The subject of one assay is MCF7. In words: Antiproliferative activity against human MCF7 cells after 48 hrs by Sulforhodamine B assay. It is filed as functional, cell-based. Conditions: MCF7, 48 h. In short, it runs like this:
(§1)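 Cancer lines from the National Cancer Institute (murine leukemic EL4, human breast MCF7, human prostate PC3), in a standard high-flux screening format. Cells incubated with compound at several concentrations, 37 °C for 48 h. Trichloroacetic acid fixation, sulforhodamine B staining, absorbance read at 490 nm. IC50 reported as mean SD of three experiments.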
For orientation: Sulforhodamine B stains cellular protein and so reports cell mass.

Assay [1] is described as follows: Antiproliferative activity against mouse McCoy cells after 48 hrs by Sulforhodamine B assay. Type of assay: cell-based.
The nature of assay [2]: Antiproliferative activity against mouse NIH/3T3 cells after 48 hrs by Sulforhodamine B assay. Type of assay: cell-based. Conditions: NIH3T3, 48 h.
Another assay deals with EL4. In words: Antiproliferative activity against mouse EL4 cells after 48 hrs by Sulforhodamine B assay. It is filed as functional, cell-based. Conditions: EL4, 48 h. In short, it runs like this: as §1
A short description of assay [3]: Antiproliferative activity against human PC3 cells after 48 hrs by Sulforhodamine B assay. Type of assay: functional, cell-based. Particulars: PC-3, 48 h. In outline: as §1
Assay [4] can be described thus: Antiproliferative activity against human MCF10A cells after 48 hrs by Sulforhodamine B assay. It is filed as cell-based. Conditions: MCF-10A.

pIC50: −log10 of the molar value. A value given as a limit tells only on which side of the number the result lay.

Take `C[C@@]12CCCC[C@H]1CC[C@@H]1OC(=O)[C@H](Cc3c[nH]c4ccccc34)N=C12`: the pIC50 was 4.11 in the assay with MCF7; less than 2.82 in assay [1]; less than 2.82 in assay [2]; 4.15 with EL4; 4.08 in assay [3]; less than 2.82 in assay [4].
`CC(C)(C)OC(=O)NCCCC[C@H]1N=C2C[C@H]3C[C@H](C3(C)C)[C@@]2(C)OC1=O`: the pIC50 in the assay on MCF7 was 4.82; in assay [1] it was less than 2.89; in assay [2], less than 2.89; in the assay on EL4 it was 4.84; in assay [3], 4.80; in assay [4], less than 2.89.
`C[C@H]1N=C2C[C@H]3C[C@H](C3(C)C)[C@@]2(C)OC1=O`: the negative-log IC50 (pIC50) was 4.42 in the assay with MCF7; less than 2.74 in assay [1]; less than 2.74 in assay [2]; 4.57 with EL4; 4.38 in assay [3]; less than 2.74 in assay [4].
Consider `CC(C)(C)OC(=O)NCCCC[C@@H]1N=C2C[C@@H]3C[C@@H](C3(C)C)[C@]2(C)OC1=O`, for which the negative logarithm of the IC50 (pIC50) in the assay with MCF7 is 4.77; in assay [1], less than 3.10; in assay [2] it was less than 3.10; in the assay with EL4, 4.82; in assay [3], 4.74; in assay [4], less than 3.10.
In the case of `C[C@H]1N=C2[C@H](CC[C@@H]3CCCC[C@@]23C)OC1=O`, the pIC50 with MCF7 was 4.24; in assay [1], less than 2.70; in assay [2] it was less than 2.70; in the assay on EL4, 4.28; in assay [3] it was 4.24; in assay [4], less than 2.70.
`C[C@@]12CCCC[C@H]1CC=C(O)C2=O`: the negative-log IC50 (pIC50) with MCF7 is 3.92; in assay [1], less than 2.70; in assay [2], less than 2.70; in the assay on EL4, 3.94; in assay [3], 3.92; in assay [4], less than 2.70.
`O=C1O[C@H]2CCc3ccccc3C2=N[C@H]1Cc1ccccc1`: the negative-log IC50 (pIC50) with MCF7 is 4.39; in assay [1], less than 3.00; in assay [2], less than 3.00; with EL4 it was 4.41; in assay [3], 4.35; in assay [4] it was less than 3.00.
For `C[C@@]12CCCC[C@H]1CC[C@@H]1OC(=O)CN=C12`, the pIC50 with MCF7 was 4.96; in assay [1], less than 2.70; in assay [2], less than 2.70; in the assay on EL4, 5.11; in assay [3], 4.89; in assay [4] it was less than 2.70.
`CC(C)(C)OC(=O)NCCC[C@H]1N=C2C[C@H]3C[C@H](C3(C)C)[C@@]2(C)OC1=O`: the pIC50 in the assay with MCF7 is 4.25; in assay [1] it was less than 2.82; in assay [2], less than 2.82; in the assay on EL4, 4.32; in assay [3] it was 4.22; in assay [4], less than 2.82.
As to `CC1(C)[C@H]2CC3=N[C@H](CCC(=O)O)C(=O)O[C@]3(C)[C@@H]1C2`, the pIC50 is 4.47 in the assay with MCF7; less than 2.92 in assay [1]; less than 2.92 in assay [2]; 4.52 with EL4; 4.42 in assay [3]; less than 2.92 in assay [4].
As to `C[C@@]12CCCC[C@H]1CC[C@@H]1OC(=O)[C@@H](Cc3ccccc3)N=C12`, the pIC50 in the assay with MCF7 was 4.92; in assay [1] it was less than 2.92; in assay [2], less than 2.92; in the assay with EL4, 4.92; in assay [3], 4.92; in assay [4] it was less than 2.92.
Consider `O=C1O[C@H]2CCc3ccccc3C2=N[C@H]1Cc1c[nH]c2ccccc12`, for which the pIC50 with MCF7 was 4.41; in assay [1], less than 3.00; in assay [2], less than 3.00; in the assay on EL4, 4.44; in assay [3] it was 4.41; in assay [4], less than 3.00.
On to `CC1(C)[C@H]2CC[C@]1(C)[C@H]1OC(=O)CN=C21`, for which the pIC50 was 3.87 in the assay with MCF7; less than 3.05 in assay [1]; less than 3.05 in assay [2]; 4.09 in the assay with EL4; 3.84 in assay [3]; less than 3.05 in assay [4].
In the case of `O=C1O[C@@H]2CCc3ccccc3C2=N[C@H]1Cc1c[nH]c2ccccc12`, the negative-log IC50 (pIC50) in the assay on MCF7 was 4.60; in assay [1] it was less than 3.00; in assay [2] it was less than 3.00; in the assay on EL4 it was 4.66; in assay [3], 4.59; in assay [4], less than 3.00.
In the case of `CC1(C)[C@H]2CC3=N[C@H](Cc4ccccc4)C(=O)O[C@]3(C)[C@@H]1C2`, the pIC50 is 5.08 in the assay on MCF7; less than 2.82 in assay [1]; less than 2.82 in assay [2]; 5.11 with EL4; 5.03 in assay [3]; less than 2.82 in assay [4].
`CC1(C)N=C2C[C@H]3C[C@H](C3(C)C)[C@@]2(C)OC1=O`: the negative-log IC50 (pIC50) in the assay with MCF7 was 3.79; in assay [1], less than 2.70; in assay [2], less than 2.70; with EL4, 3.83; in assay [3] it was 3.78; in assay [4], less than 2.70.
`CC(C)(C)OC(=O)n1cnc(C[C@H]2N=C3C[C@H]4C[C@H](C4(C)C)[C@@]3(C)OC2=O)c1`: the pIC50 in the assay with MCF7 is 3.85; in assay [1] it was less than 2.89; in assay [2] it was less than 2.89; in the assay on EL4, 3.86; in assay [3], 3.83; in assay [4] it was less than 2.89.
On to `CC1(C)[C@@H]2CC3=NCC(=O)O[C@@]3(C)[C@H]1C2`, for which the pIC50 was 4.66 in the assay on MCF7; less than 3.05 in assay [1]; less than 3.05 in assay [2]; 4.72 with EL4; 4.37 in assay [3]; less than 3.05 in assay [4].
For the compound `CC1(C)[C@@H]2CC3=N[C@@H](CCC(=O)O)C(=O)O[C@@]3(C)[C@H]1C2`, the negative-log IC50 (pIC50) with MCF7 is 4.42; in assay [1], less than 2.92; in assay [2], less than 2.92; in the assay with EL4 it was 4.44; in assay [3], 4.38; in assay [4] it was less than 2.92.
Consider `C[C@@H]1N=C2C[C@@H]3C[C@@H](C3(C)C)[C@]2(C)OC1=O`, for which the negative-log IC50 (pIC50) in the assay with MCF7 was 3.81; in assay [1], less than 2.70; in assay [2], less than 2.70; in the assay on EL4, 3.84; in assay [3], 3.83; in assay [4], less than 2.70.
Turning to `CC(C)(C)OC(=O)CC[C@@H]1N=C2C[C@@H]3C[C@@H](C3(C)C)[C@]2(C)OC1=O`, the pIC50 is 4.40 in the assay with MCF7; less than 3.00 in assay [1]; less than 3.00 in assay [2]; 4.44 with EL4; 4.38 in assay [3]; less than 3.00 in assay [4].
With `CC(C)(C)OC(=O)NCCC[C@@H]1N=C2C[C@@H]3C[C@@H](C3(C)C)[C@]2(C)OC1=O`, the pIC50 was 5.20 with MCF7; less than 2.92 in assay [1]; less than 2.92 in assay [2]; 5.39 in the assay with EL4; 5.18 in assay [3]; less than 2.92 in assay [4].
For the compound `CC(C)(C)OC(=O)CC[C@H]1N=C2C[C@H]3C[C@H](C3(C)C)[C@@]2(C)OC1=O`, the pIC50 with MCF7 is 4.27; in assay [1], less than 2.92; in assay [2], less than 2.92; in the assay on EL4, 4.29; in assay [3], 4.26; in assay [4], less than 2.92.
As for `O=C1O[C@@H]2CCc3ccccc3C2=N[C@H]1Cc1ccccc1`, the pIC50 was 4.57 with MCF7; less than 3.00 in assay [1]; less than 3.00 in assay [2]; 4.62 with EL4; 4.52 in assay [3]; less than 3.00 in assay [4].
For `CC1(C)[C@H]2CC3=NCC(=O)O[C@]3(C)[C@@H]1C2`, the pIC50 with MCF7 was less than 3.52; in assay [1], less than 2.70; in assay [2], less than 2.70; in the assay with EL4 it was less than 3.52; in assay [3], less than 3.52; in assay [4] it was less than 2.70.
As for `C[C@@]12CCCC[C@H]1CC[C@@H]1OC(=O)[C@H](Cc3ccccc3)N=C12`, the pIC50 in the assay with MCF7 is 4.28; in assay [1], less than 2.77; in assay [2], less than 2.77; in the assay with EL4, 4.30; in assay [3] it was 4.29; in assay [4], less than 2.77.
Take `CC1(C)[C@@H]2CC3=N[C@@H](Cc4ccccc4)C(=O)O[C@@]3(C)[C@H]1C2`: the pIC50 in the assay on MCF7 is less than 3.52; in assay [1], less than 3.00; in assay [2] it was less than 3.00; in the assay with EL4 it was less than 3.52; in assay [3] it was less than 3.52; in assay [4], less than 3.00.
In turn, `CC1(C)[C@H]2CC[C@]1(C)[C@H]1OC(=O)[C@H](Cc3ccccc3)N=C21` gave a pIC50 in assay [3] of 3.80.
